Measurements of several laboratories.
Compare with care: the assays were run in different laboratories.
Target: Cyclin-dependent kinase 7 (CDK7, Homo sapiens, UniProt P50613)

COC(=O)Nc1nc2ccc(C(=O)c3ccccc3)cc2[nH]1
remaining binding (cell-free assay; competition with immobilised ligand; 10 µM): 11%

COc1cnc(Nc2cccc(S(N)(=O)=O)c2)nc1N1CCN(c2ccccc2)CC1
remaining binding (binding; competition with immobilised ligand; 1 µM): 84%

O=C(c1ccc(Nc2ncc(Cl)c(-c3ccc(Cl)s3)n2)cc1)N1CCC(N2CCCC2)CC1
remaining binding (binding; competition with immobilised ligand; 1 µM): 0.55%

COc1ccnn2ncc(-c3ccnc(N(C)C)n3)c12
remaining binding (binding; 1 µM): 85%

C[C@@H]1CN(c2ccc3ncc(-c4ccc5[nH]nc(C6CC6)c5c4)n3n2)C[C@H](C)O1
remaining binding (binding; competition with immobilised ligand; 0.5 µM): 23%

O=C(NCC1CCOCC1)c1n[nH]cc1NC(=O)c1c(F)cccc1F
remaining binding (binding; competition with immobilised ligand; 1 µM): 31%

CCC(=O)N[C@@H]1CC[C@H](C(=O)N(C)c2ccc(-c3nc4ccccc4o3)cc2)C1
remaining binding (cell-free assay; competition with immobilised ligand; 1 µM): 85%

O=C(c1ccc(Nc2nccc(-c3cc4ccccc4s3)n2)cc1)N1CCC(N2CCCC2)CC1
remaining binding (binding; competition with immobilised ligand; 1 µM): 12%

O=C(NCCCC1CCCCC1)c1ccc(CNC(=O)c2cnn(-c3ccccc3)c2C(F)(F)F)cc1
remaining binding (cell-free assay; competition with immobilised ligand; 0.1 µM): 100%

N[C@@H]1CCN(c2nccc(-c3cnn4ncccc34)n2)C1
remaining binding (binding; 1 µM): 21%

COc1ccc2c(c1)O[C@H](c1ccc(OC)c(OC)c1)C[C@@H]2NC(=O)C1(c2ccc3c(c2)OC(F)(F)O3)CC1
remaining binding (cell-free assay; competition with immobilised ligand; 1 µM): 85%

C[C@H]1CCN(c2nccc(-c3cnn4ncccc34)n2)C1
remaining binding (binding; 1 µM): 27%

Cn1nc(C(F)(F)F)cc1-c1cnc(N2CCc3cc(S(=O)(=O)Nc4c(F)cc(Cl)cc4F)cc(N4CCCC4=O)c32)nc1
remaining binding (cell-free assay; competition with immobilised ligand; 1 µM): 75%

C[C@@H](c1ccc(-n2cnc3c(N)ncnc32)cc1)N1CCc2nn(C)c(Cc3ccccc3)c2C1=O
remaining binding (binding; competition with immobilised ligand; 0.1 µM): 45%

O=S(=O)(NC1CCC(c2cc(F)ccc2F)(S(=O)(=O)c2ccc(Cl)cc2)CC1)C(F)(F)F (stereo not shown)
remaining binding (cell-free assay; competition with immobilised ligand; 1 µM): 100%

Cc1cnn2ncc(-c3ccnc(N(C)C)n3)c2c1
remaining binding (binding; 1 µM): 61%
